FGF22 binding: shifts melting point of recombinant human FGF22; Q9HCT0; recombinant FGF22 thermal shift, SYPRO orange fluorescence; percent of sucrose octasulfate shift, DMSO zero; activity (Tm shift, normalised), % at 9.99 µM; actives 1.5% (n = 340,000); AID 651658;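 active means mean Tm shift, scaled 0 neutral to 100 positive control, at about 1.3% or above, every replicate too, limit read from the data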
Target sequence (Q9HCT0 whole entry, looked up): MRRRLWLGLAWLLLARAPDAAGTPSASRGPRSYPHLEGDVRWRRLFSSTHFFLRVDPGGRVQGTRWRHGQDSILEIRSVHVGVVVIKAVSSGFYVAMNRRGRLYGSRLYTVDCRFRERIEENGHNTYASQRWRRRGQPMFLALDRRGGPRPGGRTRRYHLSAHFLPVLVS
Statin myotox sup: suppression of simvastatin myotoxicity | C2C12 myotubes + simvastatin, ATP luminescence, 48 h; scaled: DMSO 0, geranylgeraniol control 100 | rescue of ATP level, % at 7.49 µM | actives 0.78% (n = 330,000);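 active means mean ATP rescue above about 67%, or every replicate alone reaching that limit, limit read from the data, passing the limit was not always enough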;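 further: myotubes were challenged with 10 µM simvastatin during compound exposure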
FN deposit inh: fibronectin deposition inhibition; AH1F fibroblasts, Alexa488-fibronectin deposition fluorescence, overnight; inhibition, % at 12.6 µM; actives 0.086% (n = 350,000); AID 743247;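 active means mean inhibition across replicates of 30% or more, regardless of how many single replicates reach that level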
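Material: AH1F fibroblast monolayer depositing Alexa488-labelled fibronectin into matrix | Input: 10000 AH1F cells/well | Medium: DMEM plus 2% serum, read in PBS | Reagent: Alexa488-fibronectin, 24 nM final in well | Compound dosing: One dose per compound, pinned | Schedule: 1 h adhesion, overnight exposure | Measured by: Fluorescence at 485 nm excitation, 525 nm emission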
Ecoli rRNA inh: inhibits bacterial ribosomal RNA function over humanized ribosomes. E. coli WT GFP vs humanized-ribosome RFP mutants, fluorescence, 24 h; stronger effect = lower value; DMSO median 0, no signal -100. GFP signal change (wild-type ribosome), % (test concentration not listed). actives 1.6% (n = 350,000). AID 720706;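 active means significant combined selectivity score with lowered wild-type GFP, culture density cut under 30%, mutant RFP and density less affected; inactive means any of these conditions unmet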
SIRT5 block: inhibitors of human sirtuin-5 desuccinylase. Purified SirT5, succinyl-peptide AMC, trypsin-coupled fluorescence. actives 1.1% (n = 330,000). inhibition, % at 15 µM. AID 652115. Q9NXA8; in the data active means inhibition above about 15%
Target sequence (Q9NXA8 whole entry, looked up): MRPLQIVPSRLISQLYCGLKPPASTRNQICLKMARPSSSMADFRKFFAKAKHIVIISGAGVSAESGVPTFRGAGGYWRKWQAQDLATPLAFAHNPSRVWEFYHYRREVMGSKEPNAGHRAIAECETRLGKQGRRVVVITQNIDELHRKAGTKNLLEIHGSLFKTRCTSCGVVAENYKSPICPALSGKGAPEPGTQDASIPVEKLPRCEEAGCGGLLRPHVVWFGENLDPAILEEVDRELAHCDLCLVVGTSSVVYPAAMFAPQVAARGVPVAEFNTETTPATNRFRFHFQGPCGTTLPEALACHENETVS
E-sel inducer: induces E-selectin expression in human endothelial cells. P16581. HUVEC E-selectin immunofluorescence imaging; normalized: neutral wells 0, TNF-alpha wells 100. activation, % at 7.58 µM. actives 0.37% (n = 260,000);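 active means mean E-selectin-positive cell signal at least 10% of the positive control, reached in at least 60% of replicates, without over 20% cell loss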
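Assay system: HUVEC primary endothelial cells. Input: 3,000 HUVEC seeded per well. Doses: one compound dose added by pin transfer. Read-out basis: % PE-positive cells. Benchmarks: TNF-alpha high, DMSO low. Detection: immunofluorescence imaging. Buffer or medium: EGM-2, gelatin.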
Numbers stand for hits; - = inactive; . = no result shown; ! = a repeat was not active. Rows were chosen to be rich in hits. Some 4% of all compounds tested hit in one or more screens of this group.

SMILES | FGF22 binding | Statin myotox sup | FN deposit inh | Ecoli rRNA inh | SIRT5 block | E-sel inducer
CC1(C)OC2OC(C(=O)N/N=C/c3ccccc3F)C3OC(C)(C)OC3C2O1 (configuration not stated) | 44 | 103 | - | - | - | .
O=C1NC(=O)/C(=C\c2ccc(Cl)cc2Cl)N1 | - | - | . | -19 | . | -
CC(=O)c1ccc(C(=O)N2CCCC(CNC(=O)c3ccccc3Cl)C2)cc1 (configuration not stated) | - | - | - | - | - | -
Cn1c2ccccc2c2cc(/C=N/NC(=O)c3cc(O)cc(O)c3)ccc21 | - | - | - | - | - | 74
COc1ccc(N2CC(C(=O)N/N=C/c3c[nH]c4ccccc34)CC2=O)cc1 (configuration not stated) | 43.6 | . | - | - | - | -
CCCOc1ccc(/C=c2\sc3nc(-c4ccco4)nn3c2=O)cc1OCC | . | 98.4 | . | . | . | .
O=C1O[C@@H](c2ccccc2)[C@@H](c2ccccc2)N2[C@@H](c3ccc(OCCO)cc3)[C@]3(C(=O)Nc4ccc(C#CC5=CCCCC5)cc43)[C@@H](C(=O)N3CCN(c4ncccn4)CC3)[C@H]12 | - | . | . | . | - | .
C[C@@H]1CCCCO[C@H](CN(C)C(=O)C2CCCCC2)[C@H](C)CN([C@H](C)CO)C(=O)c2cc(NS(=O)(=O)c3ccc(F)cc3)ccc2O1 | - | . | - | - | - | -
O=C1Nc2ccccc2C1Cc1ccc(OC(F)(F)F)cc1 (configuration not stated) | - | - | - | - | - | -
CC(NC(=O)c1ccc(C(C)(C)C)cc1)C(c1cccs1)N1CCOCC1 (configuration not stated) | - | - | - | - | - | .
CCN(CC(=O)Nc1ccc(N2CCOCC2)cc1)CC(=O)NC(C)(C)C | . | . | - | . | . | .
C[C@@H](O)C#Cc1ccc2c(c1)O[C@H](CN(C)C(=O)CC1CC1)[C@@H](C)CN([C@@H](C)CO)S2(=O)=O | - | - | - | - | - | -
COCC(=O)Nc1ccc2c(c1)C(=O)N(C)[C@@H]1CC[C@@H](CC(=O)NCc3ccccc3Cl)O[C@H]1CO2 | - | - | 38 | - | . | -
O=C(C[C@@H]1CC[C@@H](NC(=O)C2CCOCC2)[C@@H](CO)O1)Nc1nccs1 | - | - | - | - | - | -
CC1N=C(SCC(=O)c2ccc(F)cc2)N2C(C)N=C(SCC(=O)c3ccc(F)cc3)N12 (configuration not stated) | 43.1 | - | - | . | . | -
CCn1c(CCc2ccccc2)nc2ccccc21 | - | - | - | -23.3 | - | -
CN(C)C(=O)c1ccc(-c2ccc([C@@H]3[C@@H](CO)N4CCCCN(C(=O)C5CC5)C[C@H]34)cc2)cc1 | - | - | . | - | - | -
CCc1ccc(NC(=O)CSc2nnc(-c3ccco3)o2)cc1 | - | - | 31.4 | - | - | .
O=C(COC(=O)c1ccccc1C(=O)c1ccc(Cl)cc1)NC(c1ccccc1)c1ccccc1 | 43.2 | . | - | - | - | .
CCC(C(=O)NCCc1ccc(C)cc1)n1nc(C)c2c(C)n(-c3ccccc3)nc2c1=O (configuration not stated) | - | - | - | -21.4 | - | -
COc1ccc(CN(C)C[C@@H]2OCCCC[C@H](C)Oc3ccc(N(C)C)cc3C(=O)N([C@H](C)CO)C[C@@H]2C)cc1 | - | - | . | - | - | -
COc1ccccc1C(=O)N1C[C@H]2[C@@H](c3ccccc31)[C@@H](CO)N2Cc1ccc(F)cc1 | - | - | . | - | 16 | -
CC(C)NC(=O)N(C)C[C@@H]1Oc2ccc(NC(=O)C3CCCCC3)cc2C(=O)N([C@@H](C)CO)C[C@H]1C | - | - | . | - | - | -
N#Cc1cccc(NC(=O)CSc2nnc(-c3n[nH]c4ccccc34)o2)c1 | 1.9 | . | - | - | - | .
C[C@H](CO)N1C[C@H](C)[C@@H](CN(C)C(=O)Nc2ccc(F)cc2)Oc2ccc(NC(=O)CCCCCC(=O)Nc3ccccc3N)cc2C1=O | - | . | . | - | . | -
SMILES | FGF22 binding | Statin myotox sup | FN deposit inh | Ecoli rRNA inh | SIRT5 block | E-sel inducer
O=S(=O)(N[C@@H]1CC[C@@H](CCn2cc(-c3ccccn3)nn2)O[C@H]1CO)c1cccc(Cl)c1 | - | - | - | - | - | -
O=C1/C(=C/c2cccc(Cl)c2)SC(=S)N1CCC(=O)N1CCCCC1CCO (configuration not stated) | - | - | - | -21.9 | - | -
Cc1ccc(S(=O)(=O)Nc2ccc3c(c2)C(=O)N([C@H](C)CO)C[C@H](C)[C@H](CN(C)CC2CCCCC2)OCCCC[C@H](C)O3)cc1 | - | . | . | - | - | -
C[C@H](NC(=O)C[C@@H]1CC[C@H](NS(=O)(=O)c2cccc(F)c2)[C@H](CO)O1)c1ccccc1 | - | - | - | - | - | -
COc1cccc(-c2cnc3c(c2)C(=O)N([C@H](C)CO)C[C@H](C)[C@H](CN(C)Cc2cccc(C)c2)O3)c1 | - | 116.8 | - | - | - | -
C[C@H](CO)N1C[C@H](C)[C@H](CN(C)S(=O)(=O)c2ccc(F)cc2)OCCCC[C@H](C)Oc2ccc(NS(=O)(=O)c3ccc(F)cc3)cc2C1=O | - | . | - | - | . | -
COc1ccc(C(=O)Nc2nc(CC(=O)NCCc3cccc(OC)c3)cs2)cc1 | - | . | - | - | - | -
O/N=C/c1ccccc1Oc1ccccc1 | . | 86 | . | . | . | .
O=C(Nc1ccccc1C(=O)O)c1cc(S(=O)(=O)Nc2ccccc2)ccc1Cl | 2.8 | - | - | - | 23.2 | -
Cc1cc(=O)[nH]c(SCc2nc3ccccc3s2)n1 | . | - | . | . | . | .
C[C@H](CO)N1C[C@H](C)[C@H](CN(C)C(=O)Cc2ccccn2)Oc2ncc(C#C[C@@H](C)O)cc2C1=O | - | - | - | - | - | -
O=C(Nc1ccccc1)C1CC(=O)n2ncnc2N1 (configuration not stated) | - | - | . | - | - | .
Clc1ccc(CN=C2Nc3ccccc3CS2)cc1 | . | - | - | . | . | -
CCNC(=O)CSc1nnc(CN2CCCCCC2=O)n1-c1ccccn1 | 43.2 | . | - | - | - | -

Screens: PubChem, Broad Institute
